Assay results published in ChEMBL document CHEMBL4152337, “Novel indolo-sophoridinic scaffold as Topo I inhibitors: Design, synthesis and biological evaluation as anticancer agents” (Eur J Med Chem, 2018).
Active and inactive are the calls of the source. The rule behind the calls is not given here.

What was measured:
CNE-2 = assay: Cytotoxicity against human CNE2 cells assessed as reduction in cell viability after 48 hrs by MTT assay; assay type: functional, cell-based; settings: CNE-2, 48 h
In short: (§1)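 Cells at 3–4 × 10⁴/mL in DMEM + 10% FBS, pre-incubated 24 h in 5% CO₂. Then exposed 48 h to serial dilutions at 1, 5, 10, 20 and 50 µM; final DMSO <0.1%. MTT (5 mg/mL solution) added for 4 h at 37 °C, supernatant removed, formazan dissolved in DMSO, colorimetric read-out.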

HepG2 [1] = assay: Cytotoxicity against human HepG2 cells assessed as reduction in cell viability after 48 hrs by MTT assay; assay type: functional, cell-based; settings: HepG2, 48 h; in short: as §1
HepG2 [2] = assay: Cell cycle arrest in human HepG2 cells accumulation at S phase at 2.5 uM after 24 hrs by propidium iodide staining-based flow cytometric analysis (reference value: 45.44%); assay type: functional
In short: (§2)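 HepG2 seeded at 2 × 10⁵ cells/well in DMEM + 10% FBS. Treated 24 h at 1, 2.5 or 5 µM. Fixed overnight in cold 75% ethanol at 4 °C, RNase-treated 30 min at 37 °C, then propidium iodide-stained 30 min in the dark. Analysed by flow cytometry. Mean ± SD; representative of three independent experiments.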

HepG2 [3] = assay: Antitumor activity against human HepG2 cells xenografted in BALB/C nude mouse assessed as tumor weight at 40 mg/kg, ip treated twice per week for 25 days (reference value: 0.84 +/- 0.09 g); assay type: functional
In short: (§3)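 Female BALB/c nude mice, 5–6 weeks old, with subcutaneous flank xenografts of 8 × 10⁶ HepG2 cells. Randomized when tumors reached ~150–200 mm³. Dosed ip twice weekly for 25 days at 40 mg/kg; vehicle was saline with 10% DMSO (n = 6 vehicle, n = 5 per treated group). Caliper measurements every other day, volume = 0.5 × L × W². Tumors excised and weighed at end. Mean ± SD; t-test versus vehicle.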

HepG2 [4] = assay: Cell cycle arrest in human HepG2 cells accumulation at S phase at 1 uM after 24 hrs by propidium iodide staining-based flow cytometric analysis (reference value: 45.44%); assay type: functional; in short: as §2
HepG2 [5] = assay: Antitumor activity against human HepG2 cells xenografted in BALB/C nude mouse assessed as tumor volume at 40 mg/kg, ip treated twice per week for 25 days (reference value: 1185.78 +/- 137.44 mm3); assay type: functional
HepG2 [6] = assay: Antitumor activity against human HepG2 cells xenografted in BALB/C nude mouse assessed as tumor growth at 40 mg/kg, ip treated twice per week for 25 days relative to control; assay type: functional; in short: as §3
[7] = target: T1, DNA topoisomerase 1 (Homo sapiens) (UniProt P11387); assay: Inhibition of recombinant human topoisomerase-1-mediated relaxation of supercoiled pBR322 DNA at 500 uM after 30 mins by ethidium bromide staining based assay
T1 sequence (whole entry): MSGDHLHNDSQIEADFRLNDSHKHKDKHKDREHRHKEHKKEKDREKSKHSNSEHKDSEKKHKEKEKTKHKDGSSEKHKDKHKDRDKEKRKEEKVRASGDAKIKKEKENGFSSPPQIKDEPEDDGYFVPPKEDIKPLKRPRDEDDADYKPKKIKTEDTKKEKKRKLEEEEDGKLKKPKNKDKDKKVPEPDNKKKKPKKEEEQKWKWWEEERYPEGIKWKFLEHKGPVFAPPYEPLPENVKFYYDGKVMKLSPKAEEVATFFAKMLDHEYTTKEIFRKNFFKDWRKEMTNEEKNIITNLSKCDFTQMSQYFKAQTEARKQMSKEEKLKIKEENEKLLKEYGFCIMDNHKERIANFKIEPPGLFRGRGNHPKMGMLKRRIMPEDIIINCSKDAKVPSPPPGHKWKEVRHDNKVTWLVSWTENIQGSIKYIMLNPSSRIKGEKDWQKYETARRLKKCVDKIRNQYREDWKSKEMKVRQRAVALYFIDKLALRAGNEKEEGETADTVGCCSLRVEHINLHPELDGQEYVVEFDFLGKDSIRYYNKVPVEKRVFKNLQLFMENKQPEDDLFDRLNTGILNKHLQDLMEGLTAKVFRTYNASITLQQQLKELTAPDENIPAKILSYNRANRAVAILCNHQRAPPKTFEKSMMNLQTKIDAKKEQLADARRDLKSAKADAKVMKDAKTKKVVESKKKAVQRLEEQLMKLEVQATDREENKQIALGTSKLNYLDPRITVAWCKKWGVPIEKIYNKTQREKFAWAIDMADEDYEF
In short: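 Reactions stopped with loading buffer containing 0.5% SDS, bromophenol blue and 15% glycerol. Products run on a horizontal 0.8% agarose gel in 1× TAE at 4 V/cm for 40 min at room temperature. Gel stained with ethidium bromide and imaged.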

A549 = assay: Cytotoxicity against human A549 cells assessed as reduction in cell viability after 48 hrs by MTT assay; assay type: functional, cell-based; settings: A549, 48 h; in short: as §1
HepG2 [8] = assay: Cell cycle arrest in human HepG2 cells accumulation at S phase at 5 uM after 24 hrs by propidium iodide staining-based flow cytometric analysis (reference value: 45.44%); assay type: functional; in short: as §2
Mus musculus = assay: Toxicity against BALB/C nude mouse xenografted with human HepG2 cells assessed as body weight loss at 40 mg/kg, ip treated twice per week measured at day 19 post dose; assay type: organism-based; settings: in vivo
In short: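 HepG2 subcutaneous xenografts (8 × 10⁶ cells, flank) in female BALB/c nude mice aged 5–6 weeks. At ~150–200 mm³ tumors, ip dosing at 40 mg/kg twice weekly for 25 days; vehicle was saline with 10% DMSO. Body weight tracked every other day from day 1 to day 25. Mean ± SD; t-test versus vehicle.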

**Q.** Which results are given for OCCCC[C@@H]1[C@H]2CCCN3CCC[C@H](CN1Cc1cn(Cc4ccc(Br)cc4)c4ccccc14)[C@@H]23?
**A.** IC50 (CNE-2): 3.5 µM; IC50 (HepG2 [1]): 3.1 µM; Activity (HepG2 [2]): 60.68%; Activity (HepG2 [3]): 0.61 g; Activity (HepG2 [4]): 55.77%; Activity (HepG2 [5]): 737.04 mm3; T/C (HepG2 [6]): 55.99%; inhibition [7]: Active; IC50 (A549): 22.1 µM; Activity (HepG2 [8]): 64.17%

**Q.** With CCc1c2c(nc3ccc(OC(=O)N4CCC(N5CCCCC5)CC4)cc13)-c1cc3c(c(=O)n1C2)COC(=O)[C@]3(O)CC [IRINOTECAN] as the compound, how does the Activity (Mus musculus) read?
**A.** Toxic

**Q.** What about the Activity (HepG2 [3]) of the same compound?
**A.** 0.47 g

**Q.** And the T/C (HepG2 [6])?
**A.** 35.08%
